Results published in PubChem BioAssay AID624176 (Southern Research Specialized Biocontainment Screening …, 2012).
Activity calls are given as the source filed them.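 Rule for the calls: active = inhibition of 30% or more at any tested concentration; inactive = the rest.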

biological target: Aminopeptidase N (Plasmodium falciparum (isolate 3D7)) (UniProt O96935); assay: PfM1AAP inhibitors, counter-screen enzyme, dose response, counter-screen for PfM18AAP inhibitor project, biochemical, QFRET fluorogenic substrate, set 3 (AID 624176); settings: recombinant PfM1AAP, H-Leu-NHMec fluorogenic cleavage
Sequence (O96935 whole entry, looked up): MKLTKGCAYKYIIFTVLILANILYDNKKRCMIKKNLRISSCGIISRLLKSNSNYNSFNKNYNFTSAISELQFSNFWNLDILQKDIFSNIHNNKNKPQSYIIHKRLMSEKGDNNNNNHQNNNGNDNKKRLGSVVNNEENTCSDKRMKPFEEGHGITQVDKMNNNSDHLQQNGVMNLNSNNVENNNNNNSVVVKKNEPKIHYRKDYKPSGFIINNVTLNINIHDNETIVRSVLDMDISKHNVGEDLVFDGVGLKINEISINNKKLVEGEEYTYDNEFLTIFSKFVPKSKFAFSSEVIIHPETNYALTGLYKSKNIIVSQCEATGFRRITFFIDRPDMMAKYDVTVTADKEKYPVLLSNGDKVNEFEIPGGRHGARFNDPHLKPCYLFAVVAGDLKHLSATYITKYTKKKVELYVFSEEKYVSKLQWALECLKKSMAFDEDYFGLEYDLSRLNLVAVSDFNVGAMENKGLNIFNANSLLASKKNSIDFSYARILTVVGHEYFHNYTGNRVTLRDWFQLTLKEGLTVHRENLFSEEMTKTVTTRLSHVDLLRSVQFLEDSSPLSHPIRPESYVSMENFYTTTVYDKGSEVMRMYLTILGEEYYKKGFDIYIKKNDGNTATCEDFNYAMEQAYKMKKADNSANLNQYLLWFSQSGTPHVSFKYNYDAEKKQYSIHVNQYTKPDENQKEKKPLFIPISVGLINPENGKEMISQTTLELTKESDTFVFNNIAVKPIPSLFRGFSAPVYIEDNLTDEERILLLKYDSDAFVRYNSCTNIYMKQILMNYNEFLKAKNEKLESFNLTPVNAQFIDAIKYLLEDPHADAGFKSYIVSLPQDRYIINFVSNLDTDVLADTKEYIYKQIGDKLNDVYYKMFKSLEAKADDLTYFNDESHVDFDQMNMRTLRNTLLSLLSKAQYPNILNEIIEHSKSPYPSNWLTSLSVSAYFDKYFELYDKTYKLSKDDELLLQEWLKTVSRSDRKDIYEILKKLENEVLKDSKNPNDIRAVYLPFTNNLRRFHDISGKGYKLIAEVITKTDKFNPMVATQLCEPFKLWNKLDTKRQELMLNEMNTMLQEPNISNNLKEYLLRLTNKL
Method in brief: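 Test system: purified recombinant Plasmodium falciparum M1 alanyl aminopeptidase (PfM1AAP); quantity: PfM1AAP at 5 µg/mL final; signal: fluorescence of released NHMec, excitation 370 nm, emission 460 nm; measure: IC50 from constrained four-parameter fit; doses: 10-point twofold series from 100 µM; timing: reaction 90 min, room temperature; also added: H-Leu-NHMec substrate, 0.1 mM; replication: triplicate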

IC50 [µM] | Structure (SMILES)
101 | CCN(CCc1ccc(O)c(O)c1)c1c2ccccc2nc2ccccc12
74.6 | Oc1ccc(CCNc2ccnc3cc(Cl)ccc23)cc1O
47.2 | Oc1ccc(C2CCN(c3ccnc4ccccc34)C2)cc1O (stereo not given)
74.6 | Oc1ccc(C2CCN(c3ccnc4ccccc34)CC2)cc1O
61.3 | CN(CCc1ccc(O)c(O)c1)c1ncnc2ccccc12
56.4 | Oc1cccc(CCNc2ccnc3ccccc23)c1O
83.2 | CN(CCc1ccc(O)c(O)c1)c1ccnc2c(F)cccc12
75.4 | CN(CCc1ccc(O)c(O)c1)c1ccnc2cc(Cl)ccc12
101 | Cc1cc(N(C)CCc2ccc(O)c(O)c2)c2ccccc2n1
105 | Cc1cccc2c(NCCc3ccc(O)c(O)c3)ccnc12

same assay, conditions: recombinant PfM1AAP, H-Leu-NHMec fluorogenic cleavage; at 100 µM (top of the series)

inhibition | Structure (SMILES)
inactive | COc1ccc(CCN(C)c2ccnc3c(C)cccc23)cc1OC
inactive | COc1ccc(C2CCN(c3ccnc4ccccc34)CC2)cc1OC
inactive | COc1ccc(CCN(C)c2cc(C)nc3ccccc23)cc1OC
inactive | COc1ccc(CCCN(C)c2c3ccccc3nc3ccccc23)cc1OC
inactive | COc1ccc(CCCNc2c3c(nc4ccccc24)CCCC3)cc1OC
inactive | COc1ccc(CCNc2ncnc3ccccc23)cc1OC
inactive | COc1ccc(CCNc2ccnc3c(C)cccc23)cc1OC
inactive | Nc1c2ccccc2nc2ccccc12
inactive | Clc1c2c(nc3ccccc13)CCCC2
inactive | COc1ccc(CCN(C)c2ncnc3ccccc23)cc1OC
inactive | COc1ccc(C2CCN(c3ccnc4ccccc34)C2)cc1OC (stereo not given)
inactive | COc1ccc(CCNc2ccnc3c(F)cccc23)cc1OC
inactive | COc1ccc(CCN(C)c2ccnc3cc(Cl)ccc23)cc1OC
inactive | COc1ccc(CCN(C)c2ccnc3c(F)cccc23)cc1OC
inactive | CCOc1ccc2nccc(N(C)CCc3ccc(OC)c(OC)c3)c2c1
inactive | COc1ccc(CCNc2cc(C)nc3ccccc23)cc1OC
inactive | COc1ccc(CCNc2ccnc3cc(Cl)ccc23)cc1OC
inactive | CCOc1ccc2nccc(NCCc3ccc(OC)c(OC)c3)c2c1
inactive | COc1ccc(CCN(C)c2c3ccccc3nc3ccccc23)cc1OC
inactive | CCN(CCc1ccc(OC)c(OC)c1)c1c2ccccc2nc2ccccc12
inactive | COc1ccc(CCNc2c3c(nc4ccc(C)cc24)CCCC3)cc1OC
inactive | COc1ccc(CCNC(=O)c2cc(C)ccc2N)cc1OC
inactive | COc1cc(Br)c(CCNc2c3c(nc4ccccc24)CCCC3)cc1OC
inactive | COc1cc(Br)c(CCNc2c3ccccc3nc3ccccc23)cc1OC
inactive | COc1cc(Br)c(CCNc2ccnc3ccccc23)cc1OC
